Only some compounds are listed: those with a hit (about 1.5% of all), similar ones and a draw of the others.
RAD54 branch: RAD54 (human) branch migration inhibition; Q92698; RAD54 Holliday junction branch migration, FAM/BHQ fluorescence; inhibition, % at 10.4 µM; 360,000 tested, 0.14% active;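 active = mean normalized replicate activity at least 40 and at least half of replicates scoring 40 or more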;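 note: inhibitors cause a drop in the FAM fluorescence signal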
S100A4 inh HTS: blocks human S100A4 binding to myosin IIA peptide. S100A4/TAMRA-MyoIIA peptide fluorescence polarization. inhibition, % at 10.7 µM. AID 652163. P26447. 360,000 tested, 0.14% active;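 active = mean inhibition of at least 70% across replicates, with every replicate also reaching that level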
Target sequence (P26447 whole entry, looked up): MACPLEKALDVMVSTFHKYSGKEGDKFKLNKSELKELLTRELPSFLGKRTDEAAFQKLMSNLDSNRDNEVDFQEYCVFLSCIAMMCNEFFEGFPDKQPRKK
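Test system: S100A4 monomer protein. Medium: HEPES buffer with Ca2+, pH 7.2. Reagent: fluorescent myosin IIA peptide, 5 nM. Compound dosing: single-point compound testing. Timing: 5 min between mix addition and reading. Benchmarks: DMSO neutral and TFP positive wells.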
MLL AF4-AF9 inh: blocks AF4 peptide binding to human AF9. P42568. AlphaScreen, biotin-AF4 peptide binding to FLAG-AF9. inhibition, % at 10 µM. 350,000 tested, 0.47% active;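 active = every replicate reaching a set inhibition limit, whatever the replicate mean, cut at about 25% in these data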
RAD52 inh: inhibitors of human RAD52 DNA annealing; AID 651710; inhibition, % at 18.7 µM; recombinant RAD52 DNA annealing, FRET fluorescence; P43351; 360,000 tested, 0.46% active;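 active = every replicate showing at least 50% inhibition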
dFosB act: activators of mouse delta FosB homodimer | purified delta FosB, TAMRA-CDK5 oligo fluorescence polarization; percent of positive-control signal above neutral wells | activation, % at 25 µM | 340,000 tested, 0.99% active | AID 493131;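 active = mean activation above about 17%, with every replicate also reaching it, limit read from the data, passing the limit was not always enough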
Target sequence (P13346 whole entry, looked up): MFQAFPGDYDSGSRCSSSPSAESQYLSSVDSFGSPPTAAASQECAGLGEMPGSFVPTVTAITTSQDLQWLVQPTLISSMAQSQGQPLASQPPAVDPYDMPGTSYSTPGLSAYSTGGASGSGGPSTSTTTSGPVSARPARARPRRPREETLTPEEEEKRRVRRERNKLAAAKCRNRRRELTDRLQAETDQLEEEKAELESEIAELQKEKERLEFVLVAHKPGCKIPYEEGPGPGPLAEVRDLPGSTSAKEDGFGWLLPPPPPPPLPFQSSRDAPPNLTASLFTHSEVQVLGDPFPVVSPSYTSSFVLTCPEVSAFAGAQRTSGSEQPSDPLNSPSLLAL
Large screens that a line does not name were inactive.

CO[C@H](CN(C)C(=O)c1ccccc1F)[C@@H](C)CN([C@H](C)CO)S(=O)(=O)c1ccc(Cl)cc1	none (no result: dFosB act)
COc1ccc(CN2CC3(C2)CN(C(=O)CN(C)C)[C@@H](CO)c2[nH]c4cc(OC)ccc4c23)cc1	RAD52 inh 67 (no result: RAD54 branch, dFosB act)
COc1ccc(C#Cc2ccc([C@@H]3[C@H]4CN(C(=O)Nc5cccc(F)c5)CCCCN4[C@H]3CO)cc2)cc1	none (no result: S100A4 inh HTS, MLL AF4-AF9 inh, dFosB act)
CO[C@H]1CN(C)C(=O)c2cc(NC(=O)C3CC3)ccc2OC[C@@H](C)N(Cc2cc(F)ccc2F)C[C@@H]1C	MLL AF4-AF9 inh 43 (no result: dFosB act)
COc1ccc(NC(=O)N2CCCCN3[C@H](CO)[C@H](c4ccc(C#Cc5ccccc5)cc4)[C@H]3C2)cc1	RAD52 inh 95 (no result: dFosB act)
CN1C(=O)c2cc(NC(=O)c3cnccn3)ccc2OC[C@H]2O[C@H](CC(=O)NCC3CC3)CC[C@H]21	none (no result: RAD54 branch, dFosB act)
CCCCc1c(-c2ccccc2OC)ncn1Cc1cccc(C)c1	none (no result: RAD54 branch, dFosB act)
CO[C@H]1CN(C)C(=O)c2ccc(NS(=O)(=O)c3ccc(C)cc3)cc2OC[C@@H](C)NC[C@H]1C	none (no result: dFosB act)
CNC[C@@H]1Oc2c(NC(=O)C3CC3)cccc2C(=O)N([C@@H](C)CO)C[C@H]1C	none (no result: RAD54 branch, S100A4 inh HTS, dFosB act)
O=C(/C=C/c1ccc(Br)cc1)c1ccc(NC2=NCCCS2)cc1	RAD52 inh 51, dFosB act 20 (no result: RAD54 branch)
CN1OC[C@@H]2CN(Cc3ccccc3)[C@H](c3ccc(N4CCCCC4)cc3)C[C@@H]21	MLL AF4-AF9 inh 28 (no result: dFosB act)
O=C(CSc1ncnc2c1nnn2Cc1ccc(F)cc1)NC1CCCCC1	none (no result: RAD54 branch)
CC(C)[C@H]1CC[C@@H](C)C(C(=O)c2ccccc2)C1=O (stereo partly specified)	MLL AF4-AF9 inh 58
CCCCCCCCCCOC(=O)Cn1c(COc2ccccc2C)[n+](C)c2ccccc21	RAD54 branch inconclusive, RAD52 inh 83, dFosB act 37 (no result: MLL AF4-AF9 inh)
COc1cccc(C=Cc2nccc3ccccc23)c1OC	none (no result: dFosB act)
COc1cc(NC(=O)c2cccnc2)ccc1-c1cc2ccccc2oc1=O	none (no result: RAD54 branch, dFosB act)
CC(C)NC(=O)N(C)C[C@H]1Oc2ccc(NC(=O)CCCN(C)C)cc2C(=O)N([C@H](C)CO)C[C@H]1C	S100A4 inh HTS 111 (no result: dFosB act)
Cc1ccc(-n2cc(CNCCCn3ccnc3C)c(-c3ccc(F)cc3)n2)cc1	MLL AF4-AF9 inh 26
O=C(C[C@@H]1CC[C@@H](NC(=O)c2ccncc2)[C@@H](CO)O1)NCc1ccncn1	none (no result: RAD54 branch, dFosB act)
CCC1CCCCN1CCCNC(=O)C1CCC(=O)N1Cc1ccc(C)cc1 (stereo unspecified)	dFosB act 16.2 (no result: S100A4 inh HTS, MLL AF4-AF9 inh, RAD52 inh)
O=C(C1CCCC1)N1CC[C@@H]2[C@H](CO)Nc3ccc(-c4cccc(F)c4)cc3[C@@H]21	none (no result: RAD54 branch, dFosB act)
CCCCCc1cc(=O)oc2c(C(CCN3CCCCC3)c3ccc4c(c3)OCO4)c(OC)cc(OC)c12 (stereo unspecified)	MLL AF4-AF9 inh 26.8, dFosB act inconclusive
CCOC(=O)N1CCN(S(=O)(=O)c2ccc(C)c(C(=O)NC3CCCCC3)c2)CC1	S100A4 inh HTS 127.3
CN1CCN(c2cc(-c3ccccc3)nc3cc(-c4ccc(F)cc4)nn23)CC1	none (no result: RAD54 branch, S100A4 inh HTS, MLL AF4-AF9 inh, RAD52 inh)
O=C(Nc1cc(F)ccc1F)N1CCCCN2[C@@H](CO)[C@@H](c3ccc(C4=CCCCC4)cc3)[C@@H]2C1	RAD52 inh 54.4 (no result: dFosB act)
COCC(=O)N1C[C@@H](C)[C@@H](OC)CN(C)C(=O)c2ccc(NC(=O)c3ccccc3)cc2OC[C@H]1C	none (no result: dFosB act)
COc1ccccc1C#Cc1ccc([C@H]2[C@H](CO)N3CCCCN(C(=O)C4CCCC4)C[C@@H]23)cc1	RAD52 inh 56 (no result: dFosB act)
O=C(C1CCC1)N1C[C@@H]2[C@H](c3ccccc31)[C@H](CO)N2S(=O)(=O)c1ccccc1	none (no result: dFosB act)
CCCN1C[C@@H](C)[C@H](OC)CN(C)C(=O)c2ccc(NC(=O)c3cccc(F)c3)cc2OC[C@@H]1C	MLL AF4-AF9 inh 45 (no result: dFosB act)
Cn1c(=N)n(CC(=O)c2ccc(Br)s2)c2ccccc21	none (no result: S100A4 inh HTS, MLL AF4-AF9 inh, RAD52 inh)
N#Cc1cccc2c1-c1ccccc1/C2=N/NC(N)=O	RAD54 branch 85 (no result: S100A4 inh HTS, MLL AF4-AF9 inh, RAD52 inh)
Cn1c(N=Nc2ccccc2)nc2ccccc21	none
